Assay [1] concerns Plasmodium falciparum. In words: Antiplasmodial activity against multi drug-sensitive Plasmodium falciparum NF54 infected human erythrocytes after 48 hrs by [3H]hypoxanthine uptake. Format: functional, organism-based. Summed up:
(§1)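 Top test concentration was 5.0 µg mL-1.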

Assay [2] concerns Plasmodium falciparum. In words: Antiplasmodial activity against chloroquine and pyrimethamine-resistant Plasmodium falciparum K1 infected human erythrocytes after 48 hrs by [3H]hypoxanthine uptake. Format: functional, organism-based. Summed up: as §1
In the next assay the test system is L6. As to the kind of experiment: Cytotoxicity against rat L6 cells after 4 days. Format: cell-based. As to conditions: L6, 96 h. Summed up: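 Mammalian-cell cytotoxicity was tested up to a highest concentration of 90 µg mL-1.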
The subject of assay [3] is Trypanosoma brucei rhodesiense. In words: Trypanocidal activity against Trypanosoma brucei rhodesiense STIB 900 after 72 hrs. In kind it is functional, organism-based.
The test system of a further assay is Trypanosoma cruzi. In words: Trypanocidal activity against trypomastigotes of Trypanosoma cruzi Tulahuen C2C4 infected in rat L6 cells after 4 days. The note with it: L6, 96 h. Format: functional, organism-based.

We go through 4 compounds from ChEMBL document CHEMBL1150611, “Gaboroquinones A and B and 4'-O-demethylknipholone-4'-O-beta-D-glucopyranoside, phenylanthraquinones from the roots of Bulbine frutescens” (J Nat Prod, 2002).

Values after ≈ are worked out from the molar mass of the structure shown.

By IC50 is commonly meant the concentration that inhibits the measured activity by half. Lower therefore signals inhibition by little substance. As for `COc1cc(O)c(-c2c(CO)cc(O)c3c2C(=O)c2cccc(O)c2C3=O)c(O)c1C(C)=O` [GABOROQUINONE B], the IC50 with Plasmodium falciparum [1] was above 5 µg/mL; in the assay on Plasmodium falciparum [2], above 5 µg/mL; in assay [3], 45.5 µg/mL (≈ 101 µM); in the assay with Trypanosoma cruzi it was above 90 µg/mL. Also, the MIC in the assay on L6 was above 90 µg/mL.

As to `COc1c(C(C)=O)c(O)cc(O)c1-c1c(CO)cc(O)c2c1C(=O)c1cccc(O)c1C2=O` [GABOROQUINONE A], the IC50 with Plasmodium falciparum [1] turned out to be 4.2 µg/mL (≈ 9.33 µM); in the assay on Plasmodium falciparum [2], 4.8 µg/mL (≈ 10.7 µM); in assay [3], 5.1 µg/mL (≈ 11.3 µM); in the assay with Trypanosoma cruzi it was 33.1 µg/mL (≈ 73.5 µM). In the assay on L6, this compound had an MIC above 90 µg/mL.

As to `CC(=O)c1c(O[C@@H]2O[C@H](CO)[C@@H](O)[C@H](O)[C@H]2O)cc(O)c(-c2c(C)cc(O)c3c2C(=O)c2cccc(O)c2C3=O)c1O` [BULBINELONESIDE D], the IC50 in the assay on Plasmodium falciparum [1] was found to be 0.43 µg/mL (≈ 0.738 µM); in the assay with Plasmodium falciparum [2] it was 0.41 µg/mL (≈ 0.704 µM); in assay [3], 0.7 µg/mL (≈ 1.2 µM); in the assay with Trypanosoma cruzi, 6.8 µg/mL (≈ 11.7 µM). Also, the MIC against L6 was determined as 90 µg/mL (≈ 155 µM).

With `COc1cc(O)c(-c2c(C)cc(O)c3c2C(=O)c2cccc(O)c2C3=O)c(O)c1C(C)=O` [KNIPHOLONE], the IC50 in the assay with Plasmodium falciparum [1] turned out to be 0.91 µg/mL (≈ 2.09 µM); in the assay with Plasmodium falciparum [2] it was 0.67 µg/mL (≈ 1.54 µM); in assay [3], 9.3 µg/mL (≈ 21.4 µM); in the assay on Trypanosoma cruzi, 7.6 µg/mL (≈ 17.5 µM). In the assay with L6, the MIC was 33 µg/mL (≈ 76 µM).
